Source: article PMC8033778 (ACS Pharmacology & Translational Science, 2021)

Assay: In vivo stability of 18F-labeled Tz-derivatives
Settings: naïve mice, plasma 30 min p.i., radio-TLC, n = 4
Summary of the method: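 Naïve mice received the 18F-labeled tetrazine. Blood was collected after 30 min and plasma analysed by radio-TLC. Stability is expressed as the fraction (%) of radioactivity corresponding to intact compound (n = 4).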

Cc1nnc(-c2ccc(OCc3cn(CC[18F])nn3)cc2)nn1 [[^18F]5, 3-(4-((1-(2-[18F]Fluoroethyl)-1H-1,2,3-triazol-4-yl)methoxy)phenyl)-6-methyl-1,2,4,5-tetrazine]
in vivo stability (% intact [18F]Tz after 30 min): 26%
